Calls of active or inactive are those of the source. No cut-off for these calls is given here.
Assays:
[1] = molecular target: T1, Alpha-1A adrenergic receptor (Oryctolagus cuniculus) (UniProt O02824); experiment: Binding affinity to rabbit aorta adrenergic alpha1A receptor assessed as inhibition of phenylephrine-induced constriction after 30 mins
T1 sequence (whole entry): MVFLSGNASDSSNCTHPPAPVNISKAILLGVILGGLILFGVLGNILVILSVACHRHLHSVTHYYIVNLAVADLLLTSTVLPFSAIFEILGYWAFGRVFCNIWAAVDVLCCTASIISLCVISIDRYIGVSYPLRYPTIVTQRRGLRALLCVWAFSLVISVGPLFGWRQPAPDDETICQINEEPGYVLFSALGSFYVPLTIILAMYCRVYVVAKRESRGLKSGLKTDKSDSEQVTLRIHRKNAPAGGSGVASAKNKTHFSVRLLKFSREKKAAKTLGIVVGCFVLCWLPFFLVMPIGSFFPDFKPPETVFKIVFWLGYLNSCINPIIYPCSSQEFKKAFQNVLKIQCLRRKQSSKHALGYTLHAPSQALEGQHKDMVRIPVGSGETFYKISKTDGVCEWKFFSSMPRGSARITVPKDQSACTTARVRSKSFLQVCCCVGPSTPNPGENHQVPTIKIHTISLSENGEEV
In short: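 Rabbit aortic rings (3–4 mm) held in organ bath under 20 mN resting tension, equilibrated 30 min. Cumulative phenylephrine curves (5 × 10⁻⁹–5 × 10⁻⁴ M) run without or with 30 μM antagonist after 30 min preincubation. EC50 from non-linear sigmoidal fit per experiment; concentration ratio r gives KB via Schild equation r − 1 = [B]/KB. Mean ± S.E.M of 4–6 experiments.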

[2] = molecular target: T2, Alpha-1D adrenergic receptor (Rattus norvegicus, UniProt P23944); experiment: Antagonist activity at adrenergic alpha 1D receptor in rat thoracic aorta assessed as inhibition of noradrenaline-induced contraction after 1 hr; type: functional, tissue-based; conditions: read-out: pA2 (converted)
T2 sequence (P23944 whole entry): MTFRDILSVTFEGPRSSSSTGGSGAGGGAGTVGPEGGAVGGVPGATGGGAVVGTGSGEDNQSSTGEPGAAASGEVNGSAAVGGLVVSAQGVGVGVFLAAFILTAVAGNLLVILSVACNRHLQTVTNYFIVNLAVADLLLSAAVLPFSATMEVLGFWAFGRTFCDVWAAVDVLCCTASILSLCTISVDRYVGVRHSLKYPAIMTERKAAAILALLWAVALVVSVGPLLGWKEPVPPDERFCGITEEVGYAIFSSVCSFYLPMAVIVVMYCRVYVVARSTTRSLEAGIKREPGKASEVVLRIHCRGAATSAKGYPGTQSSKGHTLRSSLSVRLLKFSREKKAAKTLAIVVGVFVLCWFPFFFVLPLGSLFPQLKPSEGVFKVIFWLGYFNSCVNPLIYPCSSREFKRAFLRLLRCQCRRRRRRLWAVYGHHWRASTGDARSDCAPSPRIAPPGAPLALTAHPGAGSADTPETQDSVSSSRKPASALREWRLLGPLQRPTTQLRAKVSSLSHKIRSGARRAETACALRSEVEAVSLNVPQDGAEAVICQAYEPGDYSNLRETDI

Rattus norvegicus = organism: Rattus norvegicus; experiment: Selectivity ratio of Ki for rat liver adrenergic alpha1B receptor to Ki for rat salivary gland adrenergic alpha 1A
In short: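 [3H]-prazosin competition binding on rat liver membranes (α1B) and rat salivary gland membranes (α1A), about 150 µg protein, 45 min at 25 °C in 50 mM TRIS-HCl with 1 mM EDTA, pH 7.4. Radioligand was 0.1 nM (liver) or 0.06 nM (salivary). […] Filtration, then scintillation counting. Ki from IC50 by Cheng–Prusoff; ratio of the two Ki values.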

[3] = molecular target: T3, Alpha-1D adrenergic receptor (Rattus norvegicus) (UniProt P23944); conditions: Thoracic aorta
T3 sequence (whole entry): T2 sequence (P23944 whole entry)

[4] = molecular target: T4, Alpha-1A adrenergic receptor (Rattus norvegicus, UniProt P43140); experiment: Displacement of [3H]prazosin from rat salivary gland adrenergic alpha 1A receptor after 45 mins by liquid scintillation counter
T4 sequence (P43140 whole entry): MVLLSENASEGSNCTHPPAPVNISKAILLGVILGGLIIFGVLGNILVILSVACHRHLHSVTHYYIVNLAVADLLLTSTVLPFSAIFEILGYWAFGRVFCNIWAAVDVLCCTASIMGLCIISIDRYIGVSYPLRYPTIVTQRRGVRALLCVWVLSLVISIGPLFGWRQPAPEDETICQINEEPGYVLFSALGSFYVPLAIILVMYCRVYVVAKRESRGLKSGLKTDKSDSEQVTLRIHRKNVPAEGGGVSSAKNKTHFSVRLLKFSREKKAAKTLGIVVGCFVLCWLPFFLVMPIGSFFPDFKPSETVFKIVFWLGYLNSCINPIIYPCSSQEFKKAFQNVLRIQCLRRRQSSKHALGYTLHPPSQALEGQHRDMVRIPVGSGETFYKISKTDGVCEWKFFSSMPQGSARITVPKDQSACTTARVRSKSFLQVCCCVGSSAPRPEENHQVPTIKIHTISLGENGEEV

Oryctolagus cuniculus = experiment: Hypotensive activity in New Zealand albino rabbit adrenergic alpha1 receptor assessed as inhibition of phenylephrine-induced rabbit systemic vascular resistance at 100 ug/kg, iv administered as bolus dose; type: functional, organism-based
In short: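 Anaesthetised New Zealand albino rabbits of either sex (3.0 kg), given pentobarbital 40 mg/kg i.v. plus a 5 mg/kg top-up, tracheotomised, ventilated with room air and paralysed with pancuronium 1 mg/kg i.v. After 15–30 min stabilisation, phenylephrine dose-response curves (0.1–100 μg/kg, i.v.) were run with or without test compound given i.v. (0.1–100 μg/kg). Recording was continuous over 30 min. Systemic vascular resistance = MAP/cardiac output × 80 (dyn s/cm⁵).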

[5] = molecular target: T5, Alpha-1B adrenergic receptor (Rattus norvegicus, UniProt P15823); experiment: Displacement of [3H]prazosin from rat liver adrenergic alpha1B receptor after 45 mins by liquid scintillation counter
T5 sequence (P15823 whole entry): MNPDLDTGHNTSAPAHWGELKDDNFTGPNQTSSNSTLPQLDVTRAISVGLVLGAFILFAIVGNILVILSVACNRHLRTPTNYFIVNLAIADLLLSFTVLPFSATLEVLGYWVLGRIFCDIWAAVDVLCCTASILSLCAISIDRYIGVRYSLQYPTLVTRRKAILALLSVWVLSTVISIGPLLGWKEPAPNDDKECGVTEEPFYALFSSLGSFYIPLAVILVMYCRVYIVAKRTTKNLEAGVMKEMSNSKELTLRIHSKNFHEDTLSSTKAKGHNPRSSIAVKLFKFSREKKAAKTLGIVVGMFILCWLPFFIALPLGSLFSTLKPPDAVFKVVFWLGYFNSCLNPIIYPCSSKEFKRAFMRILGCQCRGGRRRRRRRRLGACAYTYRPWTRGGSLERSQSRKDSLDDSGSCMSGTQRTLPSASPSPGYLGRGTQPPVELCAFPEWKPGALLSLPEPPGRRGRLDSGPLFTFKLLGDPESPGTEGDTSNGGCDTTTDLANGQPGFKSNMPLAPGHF

[6] = molecular target: T1, Alpha-1A adrenergic receptor (Oryctolagus cuniculus); experiment: Ratio of BMY7378 KB to compound KB for rabbit aorta adrenergic alpha1A receptor assessed as inhibition of phenylephrine-induced constriction after 30 mins

Row | Compound | Kb [1] [nM] | other results
1 | c1ccc(N2CCN(CCCc3ccc4c(c3)OCO4)CC2)cc1 | 3800 | 
2 | c1ccc(CCCCN2CCN(c3ccccc3)CC2)cc1 | 1420 | 
3 | COc1ccc(N2CCN(CCc3ccc4c(c3)OCO4)CC2)cc1 | 870 | 
4 | Fc1ccc(N2CCN(CCc3ccc4c(c3)OCO4)CC2)cc1 | 410 | 
5 | c1ccc(N2CCN(CCc3ccc4c(c3)OCO4)CC2)cc1 | 270 | 
6 | COc1ccccc1N1CCN(CCN2C(=O)CC3(CCCC3)CC2=O)CC1 | 1450 | 
7 | COc1ccccc1N1CCN(CCc2ccc3c(c2)OCO3)CC1 | 18 | Kb [2]: 0.0251 nM; Ratio Ki (Rattus norvegicus): 40; pKb [3]: 10.3; IC50 [4]: 0.269 nM; inhibition (Oryctolagus cuniculus): Active; IC50 [5]: 6.03 nM; Ki [5]: 5.55 nM; Ratio [6]: 80
8 | COc1cc2nc(N3CCN(C(=O)c4ccco4)CC3)nc(N)c2cc1OC |  | inhibition (Oryctolagus cuniculus): Active
9 | c1ccc(N2CCN(CCOc3ccc4c(c3)OCO4)CC2)cc1 | 10300 | 
10 | c1ccc(N2CCN(Cc3ccc4c(c3)OCO4)CC2)cc1 | 25000 | 
11 | Clc1ccc(N2CCN(CCc3ccc4c(c3)OCO4)CC2)cc1 | 1240 | 
12 | c1ccc(OCCN2CCN(c3ccccc3)CC2)cc1 | 7320 | 
13 | c1ccc(CN2CCN(c3ccccc3)CC2)cc1 | 25000 | 
14 | c1ccc(N2CCN(CCCCc3ccc4c(c3)OCO4)CC2)cc1 | 9380 | 
15 | COc1ccccc1N1CCN(CCCc2ccc3c(c2)OCO3)CC1 | 130 | 
16 | c1ccc(CCCN2CCN(c3ccccc3)CC2)cc1 | 9380 | 
17 | c1ccc(N2CCN(CCCOc3ccc4c(c3)OCO4)CC2)cc1 | 27500 | 
18 | c1ccc(CCN2CCN(c3ccccc3)CC2)cc1 | 1460 | 

Reference: ChEMBL document CHEMBL2150896, “Discovery of LASSBio-772, a 1,3-benzodioxole N-phenylpiperazine derivative with potent alpha 1A/D-adrenergic receptor blocking properties” (Eur J Med Chem, 2011)
